Data on 22 compounds can be found in ChEMBL document CHEMBL5247675, “Antimicrobial Peptides Incorporating Halogenated Marine-Derived Amino Acid Substituents” (ACS Med Chem Lett, 2023).

One series deals with Escherichia coli. As to the kind of experiment: Antimicrobial activity against Escherichia coli ATCC 25922 assessed as reduction in microbial growth incubated for 18 hrs by CLSI protocol based two fold serial dilution method. The class given is functional.
The nature of series [1]: Hemolytic activity in human RBC assessed as hemolysis rate at 100 uM incubated for 45 mins by spectrophotometric assay relative to control. The class given is toxicity, cell-based, Erythrocyte. The following applies: human red blood cells, read-out: Activity. The method, boiled down: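 Isolated, washed human erythrocytes were exposed to each compound at a single concentration of 100 μM. Percent hemolysis was recorded as a relative measure between compounds.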

The next series relates to Staphylococcus aureus. In words: Antimicrobial activity against Staphylococcus aureus ATCC 29213 assessed as reduction in microbial growth incubated for 18 hrs by CLSI protocol based two fold serial dilution method. Type of series: functional.
A further series concerns Candida albicans. As to the kind of experiment: Antimicrobial activity against Candida albicans SC5314 assessed as reduction in microbial growth incubated for 48 hrs by CLSI protocol based broth microdilution method. Type of series: functional.
The test system of the next series is Aspergillus fumigatus. As to the kind of experiment: Antimicrobial activity against clinical isolate Aspergillus fumigatus SVB-F136 assessed as reduction in microbial growth incubated for 48 hrs by CLSI protocol based broth microdilution method. Type of series: functional. An outline of the steps: (§1)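 Clinical isolates of the fungi were subcultured from Auckland City Hospital. MICs were determined following Clinical and Laboratory Standards Institute recommended protocols.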
(Broth dilution looks for growth in wells or tubes with falling amounts of substance.)

The test system of another series is Cyberlindnera jadinii. As to the kind of experiment: Antimicrobial activity against clinical isolate Candida utilis SVB-Y1 assessed as reduction in microbial growth incubated for 48 hrs by CLSI protocol based broth microdilution method. The class given is functional. The following applies: Williopsis jadinii. The method, boiled down: as §1
A short description of series [2]: Cytotoxicity against human HeLa cells assessed as reduction in cell viability incubated for 24 hrs by PrestoBlue assay. The class given is toxicity, cell-based. An outline of the steps: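 HeLa (human epithelial) cells were exposed to serial peptide dilutions from 1.4 to 87.5 μM for 24 h at 37 °C. Viability was read by PrestoBlue, and IC50 was taken from dose–response curves. There were two independent experiments, each in triplicate, reported as mean ± SD.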

The nature of series [3]: Hemolytic activity in human RBC assessed as hemolysis rate incubated for 45 mins by spectrophotometric assay. The note with it: human red blood cells. The class given is toxicity, cell-based, Erythrocyte.

Non-standard residues stand in square brackets, D forms with d. Residues, ends and D or L forms follow the SMILES beside them. *: point of attachment. Bip = N[C@@H](Cc1ccc(-c2ccccc2)cc1)C(=O)O; Lys(Me3) = C[N+](C)(C)CCCC[C@H](N)C(=O)O; NHPhenethyl = c1ccc(CCN*)cc1 Bounds are passed on as bounds.

For orientation: MIC means the lowest concentration found to suppress growth. Regarding `COc1c(Br)cc(C[C@H](NC(=O)[C@@H](N)CCCNC(=N)N)C(=O)N[C@@H](CCCNC(=N)N)C(=O)NCCc2ccccc2)cc1Br`, the minimum inhibitory concentration (MIC) in the series with Escherichia coli was above 64 µM; in the series on Staphylococcus aureus, above 64 µM; with Candida albicans it was 16 µM; with Aspergillus fumigatus, 64 µM; in the series on Cyberlindnera jadinii it was 8 µM. Besides, the hemolysis at 0.75 h, 100 µM in series [1] worked out at 0.34%.
In general, IC50 refers to the concentration at which inhibition is half-maximal. Broadly, the EC50 is the concentration needed to bring the measured effect to its halfway point. Regarding `CC(C)(C)c1cc(C(C)(C)C)c2[nH]c(C(C)(C)C)c(C[C@H](NC(=O)[C@@H](N)CCCNC(=N)N)C(=O)N[C@@H](CCCNC(=N)N)C(=O)NCCc3ccccc3)c2c1` [LTX-109], the minimum inhibitory concentration (MIC) worked out at 2 µM in the series with Escherichia coli; 2 µM in the series on Staphylococcus aureus; 4 µM with Candida albicans; 8 µM in the series with Aspergillus fumigatus; 2 µM with Cyberlindnera jadinii. Further, in series [2], the IC50 at 24 h amounted to 46.6 µM. In addition, the EC50 at 45 min in series [3] stood at 222 µM. Also, the hemolysis at 0.75 h, 100 µM in series [1] worked out at 4.23%.
As to `COc1c(Br)cc(C[C@H](NC(=O)[C@@H](N)CCCNC(=N)N)C(=O)N[C@@H](CCCNC(=N)N)C(=O)NCCc2c[nH]c3cc(Br)ccc23)cc1Br`, the MIC in the series with Escherichia coli, with Staphylococcus aureus, in the series with Candida albicans, in the series on Aspergillus fumigatus and in the series with Cyberlindnera jadinii was above 64 µM throughout.
Turning to POLYMYXIN B, the MIC was 0.0625 µM in the series with Escherichia coli and above 64 µM in the series on Staphylococcus aureus.
Consider `COc1ccc(CCNC(=O)[C@H](CCCNC(=N)N)NC(=O)[C@H](Cc2ccc(-c3ccc(OC)c(Br)c3)cc2)NC(=O)[C@@H](N)CCCNC(=N)N)cc1Br`, for which the minimal inhibitory concentration (MIC) with Escherichia coli is above 64 µM; in the series with Staphylococcus aureus, above 64 µM; in the series on Candida albicans, 32 µM; in the series on Aspergillus fumigatus, above 64 µM; with Cyberlindnera jadinii it was 4 µM. The hemolysis at 0.75 h, 100 µM in series [1] was 0.29%.
Take `C[N+](C)(C)CCCC[C@H](NC(=O)[C@H](Cc1ccc(-c2ccccc2)cc1)NC(=O)[C@@H](N)CCCC[N+](C)(C)C)C(=O)NCCc1ccccc1` (H-[Lys(Me3)]-[Bip]-[Lys(Me3)]-NHPhenethyl): the minimal inhibitory concentration (MIC) with Escherichia coli is above 64 µM; in the series with Staphylococcus aureus, above 64 µM; in the series on Candida albicans it was above 64 µM; with Aspergillus fumigatus it was above 64 µM; in the series with Cyberlindnera jadinii, 64 µM.
For the compound `N=C(N)NCCC[C@H](NC(=O)[C@@H](Cc1c[nH]c2cc(Br)ccc12)NC(=O)[C@@H](N)CCCNC(=N)N)C(=O)NCCc1ccccc1`, the minimum inhibitory concentration (MIC) in the series with Escherichia coli is above 64 µM; in the series on Staphylococcus aureus it was above 64 µM; in the series with Candida albicans, above 64 µM; in the series with Aspergillus fumigatus, above 64 µM; with Cyberlindnera jadinii, 16 µM. Further, in series [1], the hemolysis at 0.75 h, 100 µM is 0.27%.
Consider `CC1(C)S[C@@H]2[C@H](NC(=O)[C@H](N)c3ccc(O)cc3)C(=O)N2[C@H]1C(=O)O` [AMOXICILLIN], for which the values for the MIC with Escherichia coli and with Staphylococcus aureus were 16 µM and 4 µM, respectively.
For the compound `N=C(N)NCCC[C@H](NC(=O)[C@H](Cc1ccc(-c2cc(Br)c(O)c(Br)c2)cc1)NC(=O)[C@@H](N)CCCNC(=N)N)C(=O)NCCc1cc(Br)c(O)c(Br)c1`, the MIC with Escherichia coli is above 64 µM; in the series on Staphylococcus aureus, above 64 µM; with Candida albicans it was above 64 µM; with Aspergillus fumigatus, at least 64 µM; with Cyberlindnera jadinii, 64 µM.
Consider `COc1c(Br)cc(C[C@H](NC(=O)CCCCC[N+](C)(C)C)C(=O)N[C@@H](CCCNC(=N)N)C(=O)NCCc2ccccc2)cc1Br`, for which the MIC in the series with Escherichia coli, in the series on Staphylococcus aureus, in the series with Candida albicans, in the series on Aspergillus fumigatus and with Cyberlindnera jadinii was above 64 µM throughout.
Take `COc1c(Br)cc(-c2ccc(C[C@H](NC(=O)[C@@H](N)CCCNC(=N)N)C(=O)N[C@@H](CCCNC(=N)N)C(=O)NCCc3ccccc3)cc2)cc1Br`: the minimum inhibitory concentration (MIC) amounted to 16 µM in the series on Escherichia coli; 8 µM in the series with Staphylococcus aureus; 4 µM with Candida albicans; 16 µM in the series with Aspergillus fumigatus; 4 µM in the series with Cyberlindnera jadinii. In addition, the IC50 at 24 h in series [2] is above 87.5 µM. The hemolysis at 0.75 h, 100 µM in series [1] was determined as 1.38%.
On to `COc1c(Br)cc(CCNC(=O)[C@H](CCCNC(=N)N)NC(=O)[C@H](Cc2c[nH]c3cc(Br)ccc23)NC(=O)[C@@H](N)CCCNC(=N)N)cc1Br`, for which the MIC in the series with Escherichia coli turned out to be 16 µM; with Staphylococcus aureus it was 8 µM; with Candida albicans, 2 µM; with Aspergillus fumigatus, 16 µM; in the series with Cyberlindnera jadinii, 2 µM. Besides, the IC50 at 24 h in series [2] was above 87.5 µM. For the same compound, in series [1], the hemolysis at 0.75 h, 100 µM was 1.19%.
Regarding `COc1c(Br)cc(CCNC(=O)[C@H](CCCNC(=N)N)NC(=O)[C@H](Cc2ccc(-c3cc(Br)c(OC)c(Br)c3)cc2)NC(=O)[C@@H](N)CCCNC(=N)N)cc1Br`, the minimal inhibitory concentration (MIC) with Escherichia coli turned out to be 8 µM; with Staphylococcus aureus, 4 µM; with Candida albicans it was 4 µM; with Aspergillus fumigatus it was 16 µM; in the series with Cyberlindnera jadinii, 4 µM. Further, the IC50 at 24 h in series [2] is above 87.5 µM. In addition, the hemolysis at 0.75 h, 100 µM in series [1] came out at 1.62%.
On to `COc1c(Br)cc(CCNC(=O)[C@H](CCCNC(=N)N)NC(=O)[C@H](Cc2c[nH]c3ccccc23)NC(=O)[C@@H](N)CCCNC(=N)N)cc1Br`, for which the minimal inhibitory concentration (MIC) was above 64 µM in the series on Escherichia coli; 64 µM in the series with Staphylococcus aureus; 8 µM with Candida albicans; 64 µM with Aspergillus fumigatus; 8 µM with Cyberlindnera jadinii. In addition, the hemolysis at 0.75 h, 100 µM in series [1] was 0.35%.
On to `C[C@@H]1[C@H](O)[C@@H](C)/C=C/C=C/C=C/C=C/C=C/C=C/C=C/[C@H](O[C@@H]2O[C@H](C)[C@@H](O)[C@H](N)[C@@H]2O)C[C@@H]2O[C@](O)(C[C@@H](O)C[C@@H](O)[C@H](O)CC[C@@H](O)C[C@@H](O)CC(=O)O[C@H]1C)C[C@H](O)[C@H]2C(=O)O` [AMPHOTERICIN B], for which the minimum inhibitory concentration (MIC) in the series on Candida albicans amounted to 1 µM; with Aspergillus fumigatus, 4 µM; in the series on Cyberlindnera jadinii it was 2 µM.
For `C[N+](C)(C)CCCC[C@H](NC(=O)[C@H](Cc1ccc(-c2ccccc2)cc1)NC(=O)[C@@H](N)CCCNC(=N)N)C(=O)NCCc1ccccc1` (H-Arg-[Bip]-[Lys(Me3)]-NHPhenethyl), the minimum inhibitory concentration (MIC) in the series on Escherichia coli, in the series on Staphylococcus aureus, with Candida albicans, in the series on Aspergillus fumigatus and in the series on Cyberlindnera jadinii was above 64 µM each time.
`COc1ccc(-c2ccc(C[C@H](NC(=O)[C@@H](N)CCCNC(=N)N)C(=O)N[C@@H](CCCNC(=N)N)C(=O)NCCc3ccccc3)cc2)cc1`: the MIC in the series with Escherichia coli is above 64 µM; in the series on Staphylococcus aureus, 32 µM; with Candida albicans, 2 µM; in the series on Aspergillus fumigatus, above 64 µM; with Cyberlindnera jadinii it was 2 µM. For the same compound, the half-inhibitory concentration (IC50) at 24 h in series [2] is above 87.5 µM. Further, in series [1], the hemolysis at 0.75 h, 100 µM came out at 0.4%.
Regarding `N=C(N)NCCC[C@H](NC(=O)[C@H](Cc1ccccc1)NC(=O)[C@@H](N)CCCNC(=N)N)C(=O)NCCc1ccccc1` (H-Arg-Phe-Arg-NHPhenethyl), the MIC in the series on Escherichia coli, in the series with Staphylococcus aureus, with Candida albicans, in the series with Aspergillus fumigatus and in the series with Cyberlindnera jadinii was above 64 µM each time. Also, in series [1], the hemolysis at 0.75 h, 100 µM was determined as 0.33%.
Turning to `COc1c(Br)cc(CCNC(=O)[C@H](CCCCN)NC(=O)[C@H](Cc2cc(Br)c(OC)c(Br)c2)NC(=O)[C@@H](N)CCCCN)cc1Br`, the MIC in the series on Escherichia coli is above 64 µM; in the series with Staphylococcus aureus, 64 µM; in the series with Candida albicans it was above 64 µM; in the series on Aspergillus fumigatus, above 64 µM; in the series with Cyberlindnera jadinii, 32 µM.
On to `N=C(N)NCCC[C@H](NC(=O)[C@H](Cc1c[nH]c2cc(Br)ccc12)NC(=O)[C@@H](N)CCCNC(=N)N)C(=O)NCCc1ccccc1`, for which the minimum inhibitory concentration (MIC) was above 64 µM in the series on Escherichia coli; above 64 µM in the series with Staphylococcus aureus; 16 µM in the series on Candida albicans; above 64 µM in the series on Aspergillus fumigatus; 8 µM in the series on Cyberlindnera jadinii. In addition, the half-inhibitory concentration (IC50) at 24 h in series [2] was above 87.5 µM. Moreover, in series [1], the hemolysis at 0.75 h, 100 µM worked out at 0.29%.
Take `C[N+](C)(C)CCCC[C@H](N)C(=O)N[C@@H](Cc1ccc(-c2ccccc2)cc1)C(=O)N[C@@H](CCCNC(=N)N)C(=O)NCCc1ccccc1` (H-[Lys(Me3)]-[Bip]-Arg-NHPhenethyl): the MIC in the series with Escherichia coli, in the series on Staphylococcus aureus, with Candida albicans, in the series on Aspergillus fumigatus and with Cyberlindnera jadinii was above 64 µM in each case.
As to `C[N+](C)(C)CCCCC[C@H](N)C(=O)N[C@@H](Cc1ccc(-c2ccccc2)cc1)C(=O)N[C@@H](CCCNC(=N)N)C(=O)NCCc1ccccc1`, the MIC in the series on Escherichia coli, with Staphylococcus aureus, in the series with Candida albicans, in the series with Aspergillus fumigatus and with Cyberlindnera jadinii was above 64 µM in each case.
